This note sets out measurements from PMC3378255 (ACS chemical neuroscience, 2012).

Like-named read-outs stand apart in the source and are kept apart here.

A short description of data set [1]: Plasma protein binding, human. It is filed as in vitro ADME. The following applies: for bound to both human and mouse plasma: human and mouse plasma together; for plasma protein binding (% Bound): human.
A short description of data set [2]: Plasma protein binding, mouse. The data set is classed as in vitro ADME.
For data set [3] the following is noted: mouse, microsomes, 1 h.
For data set [4], the system named is Fa2N-4 immortalized human hepatocytes. The data set is described as follows: Hepatic toxicity. It is filed as cell-based. The following applies: in words.
Data set [5] relates to 44 GPCR and other molecular targets. Nature of the data set: PDSP binding assay panel of 44 GPCR and other molecular targets. A digest of the protocol: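 The Psychoactive Drug Screening Program ran radioligand binding assays across 44 GPCR and other targets. Test compounds were first screened at a single 10 μM concentration. Those showing significant activity then went to Ki determination.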

The target of another data set is KOR (Homo sapiens, UniProt P41145). Nature of the data set: PDSP radioligand binding assay, KOR.
KOR, sequence (P41145 whole entry): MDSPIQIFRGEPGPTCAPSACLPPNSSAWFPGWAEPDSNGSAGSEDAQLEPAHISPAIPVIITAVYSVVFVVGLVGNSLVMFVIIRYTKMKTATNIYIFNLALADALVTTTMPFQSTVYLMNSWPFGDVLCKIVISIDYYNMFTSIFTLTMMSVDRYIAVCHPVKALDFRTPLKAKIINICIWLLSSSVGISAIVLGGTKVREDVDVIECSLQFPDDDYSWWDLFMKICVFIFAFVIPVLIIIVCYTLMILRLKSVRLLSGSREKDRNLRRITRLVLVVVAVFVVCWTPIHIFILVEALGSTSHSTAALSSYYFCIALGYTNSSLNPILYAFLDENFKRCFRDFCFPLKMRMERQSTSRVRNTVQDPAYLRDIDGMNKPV

Consider `COc1ccc(N2CCN(CCCNC(=O)Cn3c(=O)c4cccn4c4c(C)ccnc43)CC2)cc1` [4{13}, N-(3-(4-(4-Methoxyphenyl)piperazin-1-yl)propyl)-2-(1-methyl-6-oxopyrido[2,3-e]pyrrolo[1,2-a]pyrazin-5(6H)-yl)acetamide], for which the “PAMPA Pe” value stood at 2.7e-05 cm/s. The “PAMPA Pe” value (pH 7.4) is 0.000757 cm/s. In data set [1], the “bound to both human and mouse plasma” value was 80–94%. Besides, the “plasma protein binding (% Bound)” value in data set [1] (1µM) came to 93.96 % Bound. The “plasma protein binding (% Bound)” value in data set [1] (10µM) is on record as 88.54 % Bound. Moreover, the “plasma protein binding (% Bound)” value in data set [2] (1µM) was determined as 88.46 % Bound. Also, the “plasma protein binding (% Bound)” value in data set [2] (10µM) came out at 80.07 % Bound. For the same compound, the hepatic microsome stability in data set [3] was determined as 7.3 % remaining.

For the compound `O=C(c1ccccn1)N(Cc1cccs1)C1(C(=O)NC2CCCCC2)CCCCC1` [1{1}, N-(1-(Cyclohexylcarbamoyl)cyclohexyl)-N-(thiophen-2-ylmethyl)picolinamide], the “toxicity toward human hepatocytes” value in data set [4] is “significant toxicity”. Moreover, in data set [1], the “bound to both human and mouse plasma” value was 90–99%. In addition, the “plasma protein binding (% Bound)” value in data set [1] (1µM) is 99.59 % Bound; in data set [1] (10µM), 99.07 % Bound; in data set [2] (1µM) it was 94.05 % Bound; in data set [2] (10µM) it was 90.70 % Bound. Besides, the “affinity across the PDSP assay panel” value in data set [5] (in words, concentrations up to 10,000 nM) is “affinity only for the opioid receptors”. For the same compound, the affinity at KOR, expressed as Ki, was 0.6 nM.

As for `Cc1ccc(S(=O)(=O)NCc2ccc(C(=O)NCCN(Cc3ccccc3)C(C)C)cc2)cc1` [3{1}, N-(2-(Benzyl(isopropyl)amino)ethyl)-4-((4-methylphenylsulfonamido)methyl)benzamide], the “PAMPA Pe” value was 1710–1940 ×10^−6 cm/s. Moreover, the “bound to both human and mouse plasma” value in data set [1] is 90–99%. In addition, the “plasma protein binding (% Bound)” value in data set [1] (1µM) turned out to be 99.67 % Bound. For the same compound, the “plasma protein binding (% Bound)” value in data set [1] (10µM) was determined as 99.73 % Bound. The “plasma protein binding (% Bound)” value in data set [2] (1µM) worked out at 98.90 % Bound. In addition, in data set [2] (10µM), the “plasma protein binding (% Bound)” value was 98.92 % Bound.

In the case of `Clc1ccc(CSc2nnc(-c3ccccn3)n2Cc2ccco2)cc1Cl` [2{8}], in data set [1], the “bound to both human and mouse plasma” value is given as 90–99%. Besides, the “plasma protein binding (% Bound)” value is reported as 99.75 % Bound in data set [1] (1µM), 99.80 % Bound in data set [1] (10µM), 99.80 % Bound in data set [2] (1µM) and 99.64 % Bound in data set [2] (10µM). Further, the Ki (in general, a dissociation constant, usually derived from enzyme kinetics or from competition with a known ligand) in data set [5] (read-out: Ki values for 11 non-opioid targets, weak binding affinity, PDSP panel) fell in the range of 1000 to 10000 nM.
